According to publication PMC8526403 (ACS chemical biology, 2021):
Entries after “also recorded” stand apart in the source; their conditions may differ.

Assays:
[1] = target: T1, 3-OST-4 (Homo sapiens, UniProt Q9Y661); experiment: Reactivity of 12-mers and HS to 3-OST-4 modification; type: biochemical; settings: 12-mer substrates compared to HS polysaccharide
T1 sequence (Q9Y661 163-456): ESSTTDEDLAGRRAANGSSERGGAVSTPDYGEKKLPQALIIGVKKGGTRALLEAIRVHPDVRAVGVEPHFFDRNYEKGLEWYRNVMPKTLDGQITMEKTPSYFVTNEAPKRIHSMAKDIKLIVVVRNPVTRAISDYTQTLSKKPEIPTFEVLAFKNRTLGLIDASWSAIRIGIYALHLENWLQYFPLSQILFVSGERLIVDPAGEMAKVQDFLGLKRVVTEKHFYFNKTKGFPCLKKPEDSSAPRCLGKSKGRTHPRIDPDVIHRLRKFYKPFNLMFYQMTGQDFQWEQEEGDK
Outline: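 Each 12-mer (10 μg) was incubated with 3-OST-4 (5 μL of 0.8 mg mL−1 stock) in 100 μL of 50 mM Tris-HCl, pH 7.5. The reaction contained [35S]PAPS (5 μM, 1.2 × 10^5 cpm) and ran 1 h at 37 °C. Product was recovered on DEAE and 35S counted as cpm. A no-substrate reaction served as background.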

[2] = system: acetaminophen overdosed mice; settings: acetaminophen overdose model; cited from earlier work
[3] = target: human FXa (Homo sapiens, UniProt P01008); experiment: Anti-FXa activity; type: biochemical; settings: for fold increase of anti-FXa IC50 compared to HSoligo 9: ratio of IC50 values; for anti-FXa IC50: with antithrombin, 0–5000 ng/mL
Outline: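 Human FXa at 50 U/mL in PBS. Test compound dissolved in PBS at 0–5000 ng/mL, preincubated with antithrombin (35 μg/mL) for 2 min at 37 °C. FXa added for 4 min at 37 °C, then diluted S-2765 (1 mg mL−1). A405 read continuously for 5 min. Maximum slope divided by control maximum slope gives % FXa activity.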

[4] = target: T2, HMGB1 (Mus musculus, UniProt P63158); experiment: Binding of biotinylated oligosaccharides to HMGB1; settings: biotinylated oligosaccharide, mouse liver lysate; for fold increase in binding to HMGB-1 compared to negative control NS6S 8-mer: Western band intensity
T2 sequence (P63158 1-215): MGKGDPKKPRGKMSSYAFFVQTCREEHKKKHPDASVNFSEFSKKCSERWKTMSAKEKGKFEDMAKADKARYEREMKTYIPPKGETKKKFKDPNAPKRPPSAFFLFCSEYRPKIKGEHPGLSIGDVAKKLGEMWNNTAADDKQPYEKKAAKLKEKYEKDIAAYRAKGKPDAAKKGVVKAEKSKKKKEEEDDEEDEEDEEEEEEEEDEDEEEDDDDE
Outline: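 Biotinylated oligosaccharides (~20 nmol) were mixed with fresh mouse liver lysate containing HMGB1 in 20 mM HEPES, pH 7.2, 100 mM NaCl, 1% BSA. Incubation was overnight at 4 °C. Complexes were captured on streptavidin agarose and washed 5× in 20 mM HEPES/250 mM NaCl, pH 7.2. They were eluted in LDS buffer and blotted with rabbit monoclonal anti-HMGB1 plus HRP secondary. Bands were quantified densitometrically.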

[5] = target: tau protein (Homo sapiens, UniProt P10636); experiment: Binding of biotinylated oligosaccharides to Cy5-labeled tau; settings: biotinylated oligosaccharide
Outline: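 Biotinylated oligosaccharides (~10 nmol) were incubated overnight at 4 °C with Cy5-labeled tau (5 μg) in 20 mM HEPES, pH 7.2, 100 mM NaCl, 1% BSA. Complexes were captured on streptavidin agarose and washed 3× in HEPES/250 mM NaCl, then 2× in PBS. Tau was released with heparin lyases II (14 μg) and III (20 μg) over 4 h at RT. Released tau was resolved on 4–12% Bis-Tris gels, read by fluorescence scanning and quantified.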

[6] = target: factor IIa (FIIa) (Homo sapiens, UniProt P01008); experiment: Anti-FIIa activity; type: biochemical
[7] = system: acetaminophen overdosed mice; experiment: Hepatoprotection in acetaminophen overdosed mice; type: in vivo, mouse
[8] = target: T1, 3-OST-4; experiment: 3-OST-4 modification of oligosaccharide substrates, anion exchange HPLC analysis; type: biochemical; settings: for sulfation by 3-OST-4 (in words): HPLC analysis of substrate with or without 3-OST-4 modification
Outline: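 Recombinant human 3-OST-4 (E163–K456) was expressed in Sf9 insect cells and purified on heparin then Ni-Sepharose. Oligosaccharide substrates were incubated overnight at 37 °C with PAPS and 3-OST-4 (0.8 mg mL−1 stock) in 50 mM Tris, pH 7.2, with 2 mM CaCl2. For the 8-mer substrate C, 2 mM MnCl2 was also present. Conversion was followed by anion exchange HPLC.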

Chain of tau protein (P10636 1-441 isoform P10636-8): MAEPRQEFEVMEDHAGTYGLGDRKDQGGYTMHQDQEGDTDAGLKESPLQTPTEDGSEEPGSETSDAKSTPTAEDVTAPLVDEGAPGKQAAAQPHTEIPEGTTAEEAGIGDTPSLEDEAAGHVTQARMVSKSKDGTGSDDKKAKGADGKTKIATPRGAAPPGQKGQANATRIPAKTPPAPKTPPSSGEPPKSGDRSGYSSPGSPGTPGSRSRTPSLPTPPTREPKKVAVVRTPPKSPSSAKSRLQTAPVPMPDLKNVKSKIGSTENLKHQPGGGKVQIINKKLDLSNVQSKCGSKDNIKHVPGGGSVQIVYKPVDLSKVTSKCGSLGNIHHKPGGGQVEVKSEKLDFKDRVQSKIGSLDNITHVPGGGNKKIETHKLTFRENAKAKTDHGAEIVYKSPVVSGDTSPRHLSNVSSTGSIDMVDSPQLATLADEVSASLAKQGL
Chain of factor IIa (FIIa) (P01008 33-464): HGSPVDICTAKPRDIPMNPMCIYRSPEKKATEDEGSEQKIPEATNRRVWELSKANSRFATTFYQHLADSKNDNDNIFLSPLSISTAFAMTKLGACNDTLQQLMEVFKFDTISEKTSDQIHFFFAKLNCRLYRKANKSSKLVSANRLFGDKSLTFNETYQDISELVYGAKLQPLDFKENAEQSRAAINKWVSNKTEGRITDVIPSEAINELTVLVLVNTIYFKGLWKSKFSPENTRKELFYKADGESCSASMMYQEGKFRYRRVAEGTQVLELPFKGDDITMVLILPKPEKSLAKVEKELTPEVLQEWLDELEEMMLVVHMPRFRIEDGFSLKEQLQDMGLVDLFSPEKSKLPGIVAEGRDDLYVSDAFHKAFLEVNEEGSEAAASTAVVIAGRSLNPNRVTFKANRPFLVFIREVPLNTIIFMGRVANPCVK
Chain of human FXa (P01008 33-464): as above

Substance	reactivity toward 3-OST-4 modification (in words) [1]	anti-FXa IC50 [3]	anti-IIa IC50 [6]	further results
GlcNAc-(GlcA-GlcNAc)5-GlcA-pNP [12-mer NAc]	not substrates			
GlcNS6S-(GlcA-GlcNS6S)5-GlcA-pNP [12-mer NS6S]	not substrates			
GlcNS6S-GlcA-(GlcNS6S-IdoA2S)4-GlcNS6S-GlcA-pNP [12-mer NS2S6S]	not substrates			
GlcNS6S-GlcA-GlcNS3S6S-IdoA2S-GlcNS6S-IdoA2S-GlcNS6S-IdoA2S-GlcNS6S-IdoA2S-GlcNS6S-IdoA2S-GlcNS6S-IdoA2S-GlcNS6S-IdoA2S-GlcNS6S-GlcA-Biotin [18-mer AXa]				hepatoprotection effect [2]: does not display the hepatoprotection effect
GlcNS6S-GlcA-GlcNS6S-GlcA2S-GlcNS3S6S-GlcA2S-GlcNS3S6S-GlcA2S-pNP [HSoligo 7]		0.0795 µg/mL	lacks anti-FIIa activity; also recorded: no inhibition	fold increase of anti-FXa IC50 compared to HSoligo 9 [3]: 3.5 fold; extent of binding to HMGB1 relative to positive control 18-mer AXa (in words) [4]: comparable to that of 18-mer AXa; fold increase in binding to HMGB-1 compared to negative control NS6S 8-mer [4]: 15 fold; binding to tau, fold higher than 8-mer NS6S [5]: 2 fold; binding to tau, fold higher than HSoligo 4 [5]: 4 fold; level of binding to tau relative to 18-mer AXa (in words) [5]: comparable to 18-mer AXa; hepatoprotection: plasma level of alanine aminotransferase (ALT) [7]: did not find a decrease
GlcNS6S-GlcA-GlcNS6S-GlcA2S-GlcNS3S6S-GlcA2S-pNP [HSoligo 5]		0.1544 µg/mL	no inhibition	
GlcNS6S-GlcA-GlcNS6S-GlcA2S-GlcNS3S6S-GlcA-pNP [HSoligo 4]		0.3114 µg/mL	no inhibition	fold increase of anti-FXa IC50 compared to HSoligo 9 [3]: 6.9 fold; fold increase in binding to HMGB-1 compared to negative control NS6S 8-mer [4]: 6 fold
GlcNS6S-GlcA-GlcNS6S-GlcA2S-GlcNS3S6S-IdoA2S-GlcNS-GlcA-pNP [HSoligo 9]		0.0225 µg/mL	no inhibition	
GlcNS-(GlcA-GlcNS)5-GlcA-pNP [12-mer NS]	Lower reactivity			
GlcNS-GlcA-(GlcNS-IdoA2S)4-GlcNSGlcA-pNP [12-mer NS2S]	preferably sulfates			
GlcNS-GlcA-GlcNS-GlcA2S-GlcNS3S-IdoA2S-GlcNS-GlcA-pNP [HSoligo 8]		no inhibition	no inhibition	
GlcNS-GlcA-GlcNS-GlcA2S-GlcNS-GlcA2S-pNP [6-mer substrate E]				sulfation by 3-OST-4 (in words) [8]: highly reactive
GlcNS-GlcA-GlcNS-GlcA2S-GlcNS-GlcA-pNP [6-mer substrate D]				sulfation by 3-OST-4 (in words) [8]: nearly quantitatively converted
GlcNS-GlcA-GlcNS-GlcA-GlcNS-IdoA2S-GlcNS-GlcA-pNP [8-mer substrate B]				sulfation by 3-OST-4 (in words) [8]: failed to sulfate
GlcNS-GlcA-GlcNS-IdoA2S-GlcNS-IdoA2S-GlcNS-GlcA-pNP [8-mer substrate C]				substrate converted to 3-O-sulfated product after 3-OST-4 modification ([8]; HPLC, conversion to HSoligo 1): about 71%
